Measurements reported in ChEMBL document CHEMBL1143876, “Synthesis, analgesic, anti-inflammatory, and antimicrobial activity of some novel pyrimido[4,5-b]quinolin-4-ones” (2008).

How the values were obtained:
Staphylococcus aureus [1] = experiment: Antimicrobial activity against Staphylococcus aureus at 50 ug/disk after 24 to 28 hrs; assay type: functional; conditions: read-out: IZ
Procedure, shortened: (§1)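 Agar disk diffusion: 5 mm paper disks loaded with 50 µg/disk in DMSO. Inhibition zones read after 24–28 h at 37 °C for bacteria, or 5 days at 28 °C for clinical Candida isolates grown on Sabouraud dextrose agar. Zone graded 6–10 mm slight, 11–15 mm moderate, >15 mm high. Reference disks: nalidixic acid 30 µg, nystatin 100 U.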

Escherichia coli [2] = experiment: Antimicrobial activity against Escherichia coli; assay type: functional
Procedure, shortened: (§2)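 MIC found by disk diffusion using disks carrying varying amounts of compound per disk, in DMSO. Incubated 24–28 h at 37 °C for bacteria and 5 days at 28 °C for Candida. MIC given in µg/disk.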

Pseudomonas aeruginosa [3] = experiment: Antimicrobial activity against Pseudomonas aeruginosa; assay type: functional; procedure, shortened: as §2
Mus musculus [4] = experiment: Analgesic activity in Swiss albino mouse assessed as reaction time at 15 mg/kg, po after 90 mins by hot plate test; assay type: functional
Procedure, shortened: (§3)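 Mice of both sexes, 25–30 g, on a hot plate at 53 ± 0.5 °C; reaction time taken to hind-paw lick or jump, 60 s cut-off. Baseline read before dosing. Oral dosing in 10% v/v Tween 80 in water: test agents 15 mg/kg, acetylsalicylic acid 100 mg/kg. Re-read at 15, 30, 60 and 90 min; means ± SE.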

Mus musculus [5] = experiment: Analgesic activity against acetic acid-induced abdominal constriction in Swiss albino mouse at 15 mg/kg, po after 20 mins by writhing test relative to acetylsalicylic acid; assay type: functional, Abdomen
Procedure, shortened: (§4)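 Mice of both sexes, 25–30 g, dosed orally in 10% v/v Tween 80 in water. Test agents were given at 15 mg/kg and acetylsalicylic acid at 100 mg/kg. 30 min later, 0.7% acetic acid (10 ml/kg) ip. Writhes counted over 20 min; six per group. % protection = (control mean − treated mean)/control mean ×100; means ± SE.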

Mus musculus [6] = experiment: Analgesic activity in Swiss albino mouse assessed as reaction time at 15 mg/kg, po after 60 mins by hot plate test; assay type: functional; procedure, shortened: as §3
Klebsiella pneumoniae [7] = experiment: Antimicrobial activity against Klebsiella pneumoniae at 50 ug/disk after 24 to 28 hrs; assay type: functional; conditions: read-out: IZ; procedure, shortened: as §1
Pseudomonas aeruginosa [8] = experiment: Antimicrobial activity against Pseudomonas aeruginosa at 50 ug/disk after 24 to 28 hrs; assay type: functional; conditions: read-out: IZ; procedure, shortened: as §1
Escherichia coli [9] = experiment: Antimicrobial activity against Escherichia coli at 50 ug/disk after 24 to 28 hrs; assay type: functional; conditions: read-out: IZ; procedure, shortened: as §1
Mus musculus [10] = experiment: Analgesic activity against acetic acid-induced abdominal constriction in Swiss albino mouse at 15 mg/kg, po after 20 mins by writhing test; assay type: functional, Abdomen; procedure, shortened: as §4
Staphylococcus aureus [11] = experiment: Antimicrobial activity against Staphylococcus aureus; assay type: functional; procedure, shortened: as §2
Mus musculus [12] = experiment: Analgesic activity in Swiss albino mouse assessed as reaction time at 15 mg/kg, po after 30 mins by hot plate test; assay type: functional; procedure, shortened: as §3
Klebsiella pneumoniae [13] = experiment: Antimicrobial activity against Klebsiella pneumoniae; assay type: functional; procedure, shortened: as §2
Rattus norvegicus [14] = experiment: Antiinflammatory activity against carrageenan-induced paw edema in Sprague-Dawley rat at 15 mg/kg, po after 2 hrs; assay type: functional
Procedure, shortened: (§5)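 Adult male rats, 150–180 g, six per group. Oral dose 1 h before 0.1 ml 1% carrageenin sc into the left hind footpad: test agents 15 mg/kg as suspension, indomethacin 10 mg/kg; vehicle 10% Tween 80. Paw volume by plethysmometer before injection, then hourly for 4 h. Edema % = (Vt−Vc)/Vc; inhibition % = (Ec−Et)/Ec. Potency taken relative to indomethacin. Means ± SE.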

Rattus norvegicus [15] = experiment: Antiinflammatory activity against carrageenan-induced paw edema in Sprague-Dawley rat at 15 mg/kg, po after 3 hrs; assay type: functional; procedure, shortened: as §5
Rattus norvegicus [16] = experiment: Antiinflammatory activity against carrageenan-induced paw edema in Sprague-Dawley rat at 15 mg/kg, po relative to indomethacin after 4 hrs; assay type: functional; procedure, shortened: as §5
Nakaseomyces glabratus = experiment: Antimicrobial activity against Candida glabrata at 50 ug/disk after 5 days; assay type: functional; conditions: for zone of inhibition at 50 µg/disc: 120 h, read-out: IZ; procedure, shortened: as §1
Rattus norvegicus [17] = experiment: Antiinflammatory activity against carrageenan-induced paw edema in Sprague-Dawley rat at 15 mg/kg, po relative to indomethacin after 1 hr; assay type: functional; procedure, shortened: as §5
Rattus norvegicus [18] = experiment: Antiinflammatory activity against carrageenan-induced paw edema in Sprague-Dawley rat at 15 mg/kg, po relative to indomethacin after 2 hrs; assay type: functional; procedure, shortened: as §5
Candida albicans = experiment: Antimicrobial activity against Candida albicans at 50 ug/disk after 5 days; assay type: functional; conditions: 120 h, read-out: IZ; procedure, shortened: as §1
Rattus norvegicus [19] = experiment: Antiinflammatory activity against carrageenan-induced paw edema in Sprague-Dawley rat at 15 mg/kg, po relative to indomethacin after 3 hrs; assay type: functional; procedure, shortened: as §5
Rattus norvegicus [20] = experiment: Antiinflammatory activity against carrageenan-induced paw edema in Sprague-Dawley rat at 15 mg/kg, po after 1 hr; assay type: functional; procedure, shortened: as §5
Rattus norvegicus [21] = experiment: Antiinflammatory activity against carrageenan-induced paw edema in Sprague-Dawley rat at 15 mg/kg, po after 4 hrs; assay type: functional; procedure, shortened: as §5
Mus musculus [22] = experiment: Analgesic activity in Swiss albino mouse assessed as reaction time at 100 mg/kg, po after 90 mins by hot plate test; assay type: functional; procedure, shortened: as §3
Mus musculus [23] = experiment: Analgesic activity in Swiss albino mouse assessed as reaction time at 100 mg/kg, po after 30 mins by hot plate test; assay type: functional; procedure, shortened: as §3
Mus musculus [24] = experiment: Analgesic activity against acetic acid-induced abdominal constriction in Swiss albino mouse at 100 mg/kg, po after 20 mins by writhing test; assay type: functional, Abdomen; procedure, shortened: as §4
Mus musculus [25] = experiment: Analgesic activity in Swiss albino mouse assessed as reaction time at 100 mg/kg, po after 60 mins by hot plate test; assay type: functional; procedure, shortened: as §3

O=c1c2c(-c3ccccc3)c3c(nc2nc2[nH]nnn12)CCCC3
zone of inhibition at 50 µg/disc (Staphylococcus aureus [1]): 17 mm | MIC (Escherichia coli [2]): 30 µg | MIC (Pseudomonas aeruginosa [3]): 30 µg | Time (Mus musculus [4]): 10.08 s | Activity (Mus musculus [5]): 27.07% | Time (Mus musculus [6]): 10.78 s | zone of inhibition at 50 µg/disc (Klebsiella pneumoniae [7]): 16 mm | zone of inhibition at 50 µg/disc (Pseudomonas aeruginosa [8]): 22 mm | zone of inhibition at 50 µg/disc (Escherichia coli [9]): 18 mm | Activity (Mus musculus [10]): 14% | MIC (Staphylococcus aureus [11]): 30 µg | Time (Mus musculus [12]): 9.16 s | MIC (Klebsiella pneumoniae [13]): 30 µg

Cc1cc(C)n(-c2nc3nc4c(c(-c5ccccc5)c3c(=O)[nH]2)CCCC4)n1
inhibition in vivo at 15 mg/kg (Rattus norvegicus [14]): 0.9% | zone of inhibition at 50 µg/disc (Staphylococcus aureus [1]): 21 mm | inhibition in vivo at 15 mg/kg (Rattus norvegicus [15]): 0.1% | inhibition in vivo at 15 mg/kg (Rattus norvegicus [16]): 1.7% | zone of inhibition at 50 µg/disc (Nakaseomyces glabratus): 9 mm | inhibition in vivo at 15 mg/kg (Rattus norvegicus [17]): 14.5% | MIC (Escherichia coli [2]): 30 µg | MIC (Pseudomonas aeruginosa [3]): 30 µg | Time (Mus musculus [4]): 11.5 s | Activity (Mus musculus [5]): 114.51% | Time (Mus musculus [6]): 10.15 s | inhibition in vivo at 15 mg/kg (Rattus norvegicus [18]): 1.5% | zone of inhibition at 50 µg/disc (Klebsiella pneumoniae [7]): 20 mm | zone of inhibition at 50 µg/disc (Pseudomonas aeruginosa [8]): 22 mm | zone of inhibition at 50 µg/disc (Candida albicans): 9 mm | inhibition in vivo at 15 mg/kg (Rattus norvegicus [19]): 0.1% | inhibition in vivo at 15 mg/kg (Rattus norvegicus [20]): 10.5% | zone of inhibition at 50 µg/disc (Escherichia coli [9]): 19 mm | Activity (Mus musculus [10]): 59.2% | MIC (Staphylococcus aureus [11]): 30 µg | Time (Mus musculus [12]): 8.93 s | MIC (Klebsiella pneumoniae [13]): 30 µg | inhibition in vivo at 15 mg/kg (Rattus norvegicus [21]): 0.8%

CC(=O)Oc1ccccc1C(=O)O [ASPIRIN]
Time (Mus musculus [22]): 13.15 s | Time (Mus musculus [23]): 10.03 s | Activity (Mus musculus [24]): 51.7% | Time (Mus musculus [25]): 11.39 s

CCn1cc(C(=O)O)c(=O)c2ccc(C)nc21 [NALIDIXIC ACID]
zone of inhibition at 50 µg/disc (Staphylococcus aureus [1]): 25 mm | zone of inhibition at 50 µg/disc (Klebsiella pneumoniae [7]): 25 mm | zone of inhibition at 50 µg/disc (Pseudomonas aeruginosa [8]): 25 mm | zone of inhibition at 50 µg/disc (Escherichia coli [9]): 24 mm

NYSTATIN
inhibition zone (IZ) (Nakaseomyces glabratus): 19 mm

NNc1nc2nc3c(c(-c4ccccc4)c2c(=O)[nH]1)CCCC3
inhibition in vivo at 15 mg/kg (Rattus norvegicus [14]): 20.8% | zone of inhibition at 50 µg/disc (Staphylococcus aureus [1]): 11 mm | inhibition in vivo at 15 mg/kg (Rattus norvegicus [15]): 21.8% | inhibition in vivo at 15 mg/kg (Rattus norvegicus [16]): 40.1% | inhibition in vivo at 15 mg/kg (Rattus norvegicus [17]): 53.5% | Time (Mus musculus [4]): 12 s | Activity (Mus musculus [5]): 102.32% | Time (Mus musculus [6]): 10.61 s | inhibition in vivo at 15 mg/kg (Rattus norvegicus [18]): 35.7% | zone of inhibition at 50 µg/disc (Klebsiella pneumoniae [7]): 13 mm | zone of inhibition at 50 µg/disc (Pseudomonas aeruginosa [8]): 15 mm | inhibition in vivo at 15 mg/kg (Rattus norvegicus [19]): 51.1% | inhibition in vivo at 15 mg/kg (Rattus norvegicus [20]): 30.5% | zone of inhibition at 50 µg/disc (Escherichia coli [9]): 13 mm | Activity (Mus musculus [10]): 52.9% | Time (Mus musculus [12]): 7.54 s | inhibition in vivo at 15 mg/kg (Rattus norvegicus [21]): 18.6%

O=c1[nH]c(N/N=C\c2ccccc2)nc2nc3c(c(-c4ccccc4)c12)CCCC3
zone of inhibition at 50 µg/disc (Staphylococcus aureus [1]): 16 mm | zone of inhibition at 50 µg/disc (Nakaseomyces glabratus): 7 mm | Time (Mus musculus [4]): 12.68 s | Activity (Mus musculus [5]): 67.51% | Time (Mus musculus [6]): 12.52 s | zone of inhibition at 50 µg/disc (Klebsiella pneumoniae [7]): 18 mm | zone of inhibition at 50 µg/disc (Pseudomonas aeruginosa [8]): 14 mm | zone of inhibition at 50 µg/disc (Candida albicans): 7 mm | zone of inhibition at 50 µg/disc (Escherichia coli [9]): 15 mm | Activity (Mus musculus [10]): 34.9% | Time (Mus musculus [12]): 10.08 s

O=c1[nH]c(=S)[nH]c2nc3c(c(-c4ccc(Cl)cc4)c12)CCCC3
zone of inhibition at 50 µg/disc (Staphylococcus aureus [1]): 13 mm | zone of inhibition at 50 µg/disc (Klebsiella pneumoniae [7]): 14 mm | zone of inhibition at 50 µg/disc (Pseudomonas aeruginosa [8]): 14 mm | zone of inhibition at 50 µg/disc (Escherichia coli [9]): 13 mm
